Measured values published in ChEMBL document CHEMBL4364301 (Eur J Med Chem, 2019).

Legend:
Format in all cases: functional
LNCaP = assay: Antiproliferative activity against human LNCAP cells assessed as reduction in cell growth incubated for 96 hrs by propidium iodide based 2D monolayer assay
In short: (§1)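 After 24 h recovery, compound in medium or medium alone (control wells) was added at 10 half-log concentrations from 0.0032 to 100 µM, in triplicate, with at most 0.3% DMSO. After 96 h, wells were PBS-washed, stained with 7 µg/ml PI and 0.1% Triton X-100, and fluorescence read at 530/620 nm. IC50 came from a 4-parameter fit, geometric mean.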

CWR22R = assay: Antiproliferative activity against human 22Rv1 cells assessed as reduction in cell growth incubated for 96 hrs by propidium iodide based 2D monolayer assay; conditions: 22Rv1, 96 h; in short: as §1
DU-145 = assay: Antiproliferative activity against human DU145 cells assessed as reduction in cell growth incubated for 96 hrs by propidium iodide based 2D monolayer assay; conditions: DU-145, 96 h; in short: as §1
VCaP = assay: Antiproliferative activity against human VCaP cells assessed as reduction in cell growth incubated for 96 hrs by propidium iodide based 2D monolayer assay
In short: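 VCaP cells in RPMI 1640 with 10% FCS at 37 °C, 5% CO2, seeded 4,000–20,000 cells/well and left 24 h before dosing. Compounds from DMSO stocks were diluted in half-log steps in medium, 10 concentrations 0.0032–100 μM, triplicate wells, max 0.3% DMSO. After 96 h, cells were washed, stained with 7 μg/ml propidium iodide plus 0.1% Triton X-100 for 1–2 h at room temperature, and fluorescence read at ex 530/em 620 nm.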

Compound | IC50 (LNCaP) [µM] | IC50 (CWR22R) [µM] | IC50 (DU-145) [µM] | IC50 (VCaP) [µM]
CC1(C)C(=O)N(c2cccc(S(F)(F)(F)(F)F)c2)C(=S)N1c1ccc(C(F)(F)F)cc1 | 5.2 | 22.4 | 39.8 | 54.2
CC1(C)C(=O)N(c2ccc([N+](=O)[O-])c(C(F)(F)F)c2)C(=S)N1c1cccc(S(F)(F)(F)(F)F)c1 | 100 | 100 | 100 | 100
CC1(C)C(=O)N(c2ccc([N+](=O)[O-])c(C(F)(F)F)c2)C(=S)N1c1ccc(S(F)(F)(F)(F)F)cc1 | 13 | 100 | 100 | 100
CC1(C)C(=O)N(c2ccc([N+](=O)[O-])cc2C(F)(F)F)C(=S)N1c1ccc(S(F)(F)(F)(F)F)cc1 | 100 | 100 | 100 | 100
CC1(C)C(=O)N(c2ccc(C#N)c(C(F)(F)F)c2)C(=S)N1c1cccc(S(F)(F)(F)(F)F)c1 | 6.9 | 100 | 100 | 100
CNC(=O)c1ccc(N2C(=S)N(c3cccc(S(F)(F)(F)(F)F)c3)C(=O)C2(C)C)cc1F | 25.1 | 37.3 | 51.1 | 55.8
CC(O)(CSc1cc(C(F)(F)F)cc(C(F)(F)F)c1)C(=O)Nc1cccc(S(F)(F)(F)(F)F)c1 (stereo not given) | 4.8 | 4.4 | 9.4 | 4
CC1(C)C(=O)N(c2ccc(S(F)(F)(F)(F)F)cc2)C(=S)N1c1cccc(C(F)(F)F)c1 | 8.8 | 59.6 | 100 | 100
CC1(C)C(=O)N(c2ccc(S(F)(F)(F)(F)F)cc2)C(=S)N1c1ccc(C(F)(F)F)cc1 | 47.4 | 100 | 100 | 100
CNC(=O)c1ccc(N2C(=S)N(c3ccc(S(F)(F)(F)(F)F)cc3)C(=O)C2(C)C)cc1F | 23 | 32.1 | 41.6 | 31.6
CC1(C)C(=O)N(c2ccc([N+](=O)[O-])cc2C(F)(F)F)C(=S)N1c1cccc(S(F)(F)(F)(F)F)c1 | 5.3 | 43.9 | 100 | 100
CC(O)(CSc1cccc(C(F)(F)F)c1)C(=O)Nc1cccc(S(F)(F)(F)(F)F)c1 (racemic) | 12.7 | 12.9 | 19.1 | 20.2
CC(O)(CSc1ccc(S(F)(F)(F)(F)F)cc1)C(=O)Nc1cccc(S(F)(F)(F)(F)F)c1 (racemic) | 12.7 | 13.1 | 24.8 | 24.1
CC(O)(CSc1ccccc1C(F)(F)F)C(=O)Nc1ccc(S(F)(F)(F)(F)F)cc1 (racemic) | 12.3 | 13.2 | 15.8 | 21
CC(O)(CSc1ccc(S(F)(F)(F)(F)F)cc1)C(=O)Nc1ccc([N+](=O)[O-])c(C(F)(F)F)c1 (racemic) | 8.7 | 9.2 | 13.9 | 10.1
CC(O)(COc1ccc(S(F)(F)(F)(F)F)cc1)C(=O)Nc1ccc(C#N)cc1C(F)(F)F (racemic) | 12.3 | 14.7 | 16 | 25.5
CC(O)(CSc1cccc(S(F)(F)(F)(F)F)c1)C(=O)Nc1ccc(C#N)cc1C(F)(F)F (racemic) | 17.6 | 21.6 | 37.4 | 30.8
CC(O)(CSc1ccc(C(F)(F)F)cc1)C(=O)Nc1ccc(S(F)(F)(F)(F)F)cc1 (racemic) | 17 | 14.8 | 28.8 | 24.8
CC(O)(CSc1ccc(OC(F)(F)F)cc1)C(=O)Nc1cccc(S(F)(F)(F)(F)F)c1 (racemic) | 10.3 | 17 | 24.7 | 28.5
CC(O)(CSc1ccccc1OC(F)(F)F)C(=O)Nc1ccc(S(F)(F)(F)(F)F)cc1 (racemic) | 10.6 | 15 | 29 | 10.1
CC(O)(CSc1cccc(C(F)(F)F)c1)C(=O)Nc1ccc(S(F)(F)(F)(F)F)cc1 (racemic) | 18.3 | 23.4 | 26.2 | 18.8
CC(O)(CSc1cccc(S(F)(F)(F)(F)F)c1)C(=O)Nc1ccc([N+](=O)[O-])c(C(F)(F)F)c1 (racemic) | 8.6 | 8.8 | 13.9 | 9.8
CC(O)(CSc1ccc(F)cc1)C(=O)Nc1ccc(S(F)(F)(F)(F)F)cc1 (racemic) | 12.5 | 13.5 | 25.4 | 23

Compound | IC50 (LNCaP) [µM] | IC50 (CWR22R) [µM] | IC50 (DU-145) [µM] | IC50 (VCaP) [µM]
CC(O)(CSc1ccc(C(F)(F)F)cc1)C(=O)Nc1cccc(S(F)(F)(F)(F)F)c1 (racemic) | 17.5 | 26.9 | 27.2 | 27.3
CC(O)(CSc1ccccc1OC(F)(F)F)C(=O)Nc1cccc(S(F)(F)(F)(F)F)c1 (racemic) | 10 | 13.9 | 17.5 | 12.6
CC(O)(CSc1ccc(C(F)(F)F)cn1)C(=O)Nc1ccc(S(F)(F)(F)(F)F)cc1 (racemic) | 12.3 | 20 | 30.7 | 19
CC(O)(COc1ccc(S(F)(F)(F)(F)F)cc1)C(=O)Nc1ccc([N+](=O)[O-])c(C(F)(F)F)c1 (racemic) | 100 | 14.1 | 21.2 | 100
CC(O)(CSc1ccc(S(F)(F)(F)(F)F)cc1)C(=O)Nc1ccc([N+](=O)[O-])cc1C(F)(F)F (racemic) | 10.3 | 13.1 | 14.5 | 26.3
CC(O)(COc1ccc(S(F)(F)(F)(F)F)cc1)C(=O)Nc1ccc([N+](=O)[O-])cc1C(F)(F)F (racemic) | 14.8 | 17.1 | 15.4 | 26.1
CC(O)(CSc1ccc(S(F)(F)(F)(F)F)cc1)C(=O)Nc1ccc(C#N)cc1C(F)(F)F (racemic) | 15.1 | 13.2 | 17.7 | 20.5
CC(O)(CSc1cccc(OC(F)(F)F)c1)C(=O)Nc1ccc(S(F)(F)(F)(F)F)cc1 (racemic) | 12.8 | 14 | 23.8 | 13.8
CC(O)(CSc1cccc(S(F)(F)(F)(F)F)c1)C(=O)Nc1ccc([N+](=O)[O-])cc1C(F)(F)F (racemic) | 12.7 | 17.5 | 18.9 | 28.8
CC(O)(CSc1cccc(S(F)(F)(F)(F)F)c1)C(=O)Nc1ccc(C#N)c(C(F)(F)F)c1 (racemic) | 14.5 | 20.4 | 32.7 | 31.7
CC(O)(CSc1ccc(OC(F)(F)F)cc1)C(=O)Nc1ccc(S(F)(F)(F)(F)F)cc1 (racemic) | 16.1 | 14.9 | 12.5 | 16
CC(O)(COc1ccc(S(F)(F)(F)(F)F)cc1)C(=O)Nc1ccc(C#N)c(C(F)(F)F)c1 (racemic) | 11.5 | 28.2 | 25.5 | 30.1
CC(O)(CSc1cccc(S(F)(F)(F)(F)F)c1)C(=O)Nc1ccc(S(F)(F)(F)(F)F)cc1 (racemic) | 25 | 17.7 | 17.3 | 28.2
CC(O)(COc1cccc(S(F)(F)(F)(F)F)c1)C(=O)Nc1ccc(C#N)c(C(F)(F)F)c1 (racemic) | 9.8 | 10.7 | 16 | 8
CC(O)(CSc1ccc(S(F)(F)(F)(F)F)cc1)C(=O)Nc1ccc(S(F)(F)(F)(F)F)cc1 (racemic) | 18.3 | 24.4 | 22.3 | 28
CC(O)(CSc1cccc(OC(F)(F)F)c1)C(=O)Nc1cccc(S(F)(F)(F)(F)F)c1 (racemic) | 10.9 | 18.7 | 25 | 17.5
CC(O)(CSc1cc(C(F)(F)F)cc(C(F)(F)F)c1)C(=O)Nc1ccc(S(F)(F)(F)(F)F)cc1 (racemic) | 17.6 | 15.8 | 29.7 | 19.4
CC(O)(CSc1ccccc1C(F)(F)F)C(=O)Nc1cccc(S(F)(F)(F)(F)F)c1 (racemic) | 12.3 | 13.2 | 15.8 | 21
CC(O)(CSc1cccc(S(F)(F)(F)(F)F)c1)C(=O)Nc1cccc(S(F)(F)(F)(F)F)c1 (racemic) | 12.9 | 17.2 | 30.3 | 29
CC(O)(COc1cccc(S(F)(F)(F)(F)F)c1)C(=O)Nc1ccc(C#N)cc1C(F)(F)F (racemic) | 9.9 | 11.6 | 16.3 | 10.3
CC(O)(CSc1ccc(S(F)(F)(F)(F)F)cc1)C(=O)Nc1ccc(C#N)c(C(F)(F)F)c1 (racemic) | 16.9 | 18.1 | 27.9 | 30.2
CC(O)(CSc1ccc(F)cc1)C(=O)Nc1cccc(S(F)(F)(F)(F)F)c1 (racemic) | 26.9 | 30.2 | 38.5 | 21.9
